Source: ChEMBL document CHEMBL4513216, “Probing the Open Global Health Chemical Diversity Library for Multistage-Active Starting Points for Next-Generation Antimalarials” (ACS Infect Dis, 2020)

Assay: Toxicity liver stage against HepG2, at 10uM
Assay type: cell-based
Set-up: test concentration 10 uM, cell line HepG2-A16-CD81EGFP
Conditions: human, HepG2-A16-CD81EGFP cells; read-out: INHIBITION
Procedure, shortened: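 Uninfected HepG2-A16-CD81EGFP cells, 3 × 10^3 per well, 1536-well, plated on prespotted compound at 10 μM final, parasite-free screening media added to match infected plates; puromycin 10 μM positive, DMSO 0.5% negative; run in parallel with 48 h PbLuc assay at 37 °C, 5% CO2; viability by CellTiter-Glo luminescence, normalized to controls.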

Compound	cytotoxicity at 10 µM [%]
CCc1cc(CNC(=O)C2CCC(=O)N(Cc3ccccc3F)C2)on1 (stereo unspecified)	1.48
O=C(NC[C@H]1OC[C@@H](NCc2cccs2)[C@@H]1O)N1CCOCC1	-3.53
CC(C)(O)c1cn(C[C@H]2C[C@@H]3CCN2C[C@@H]3C(=O)N2CCOCC2)nn1	3.49
COc1ccc(C)cc1NC(=O)c1c(C)cn(C)c1CC(=O)O	-0.713
O=C1CN(C(=O)C2CCCCC2)CC(O)CN1Cc1ccc(Cl)cc1 (stereo unspecified)	6.02
O=C(COc1coc(CN2CCOCC2)cc1=O)Nc1ccccc1F	-10.7
Cc1cc(NCc2ccccc2)nc2[nH]nc(N)c12	-44
Cn1[nH]c(CNc2cccc(Cl)c2)nc1=O	-0.165
O=C(NCCc1c[nH]c2ccc(F)cc12)C1(n2cnnn2)CCCCC1	-1.34
CCS(=O)(=O)N1CC(c2nc(-c3ccsc3)no2)C1	-8.25
Cc1nc(N2CCCC2)nc(C)c1NC(=O)c1ccco1	-7.7
CCOCC1COCCC12CCN(C(=O)CC1=CCCCC1)CC2 (stereo unspecified)	2.99
CC1CCCCN1C(=O)c1nc2c(n1C(C)C)CCN(C(=O)C1CC1)C2 (stereo unspecified)	15.4
COc1cccc(CC(=O)N2CC[C@@H]3NC(=O)CC[C@@H]32)c1	-4.04
O=C(NC1CCCC1)c1nc2c(o1)CN(CCO)C2	13.2
CN(C)C(=O)N1CCN(C(=O)c2ccccc2)CC2(CNC(=O)C2)C1 (stereo unspecified)	7.19
CS(=O)(=O)N1CCCC12CCCN(S(=O)(=O)c1ccc(F)c(F)c1)C2 (stereo unspecified)	1.46
CCOCc1ncn2c1CN(S(=O)(=O)c1cccs1)CC2	0.719
Cc1ccc(C(=O)N2CC[C@H]3O[C@@H](c4noc(C)n4)C[C@H]3C2)o1	1.92
CCOc1cccc(CNc2ccccc2OC)c1O	0.142
CCN(c1ccc(C(=O)NCCCN2CCOCC2)cc1)S(=O)(=O)CC	1.34
CN(C)C(=O)NC1COC2(CCN(Cc3nccn3C)CC2)C1 (stereo unspecified)	9.48
N#Cc1c(N2CCCCC2)nsc1-c1cccnc1	18.8

Compound	cytotoxicity at 10 µM [%]
COc1cc2cc(C(=O)O)n(C)c2cc1OC	1.03
CCn1cc(NC(=O)CN2CCC(Oc3ccccc3C)CC2)c(C)n1	0.343
Cc1cc(N2CCOC(c3ccc(N(C)C)cn3)C2)nc(N)n1 (stereo unspecified)	5.62
Cc1nccn1[C@@H]1CC[C@@H](N(C)S(=O)(=O)c2ccc(F)cc2)[C@H]1O	-0.535
CC(=O)N1CCCC1c1ccc(Br)cn1 (stereo unspecified)	4.29
Cc1nc(N)cc(C2CCN2CCOc2ccccc2)n1 (stereo unspecified)	10
Cc1cnc2[nH]c(C(F)(F)F)c(CN3CCOCC3)c2c1	11.7
c1cc2cc[nH]c2c(CC2CN(Cc3cncs3)C2)n1	-0.54
CC(C)(C)CN1CCC(c2nccnc2Nc2cnccn2)CC1	-4.98
Cn1nc(-c2ccc(F)cc2)cc1C(=O)NCCn1ccnc1	3.68
Cn1ccc(C(=O)N2CCCC(Cc3cnc4ccccc4c3)C2)n1 (stereo unspecified)	-6.19
Cc1csc2c(=O)n3c(nc12)CCN(C(=O)c1ccnn1C)CC3	-9.35
CN1CCN(Cc2c(-c3ccco3)[nH]c3ncccc23)CC1	5.63
O=C(C1CCCC1)N1CC2(CCCN(C3COC3)C2)Cc2ccccc21 (stereo unspecified)	9.96
CCc1ccccc1CNC(=O)CNCC(F)(F)F	10.6
Cc1cc(CN2CCN(Cc3cc(C#N)ccc3F)CC2)no1	5.78
CC(C)(Oc1ccc(F)cc1)C(=O)NCc1ccco1	-9.19
COC(=O)c1ncccc1N1CCCC1	-3.1
Cc1c(C(=O)N2CCC2(C)C)nnn1-c1cccc2cccnc12	4.13
CC(C)(C)c1cnc(CN2CCCS2(=O)=O)o1	2.07
CCCc1n[nH]c(C2CN(CCNC3CCCCC3)CCO2)n1 (stereo unspecified)	2.75
CC(NC(=O)NC1CCN(CC2CCCC2)CC1)c1nccs1 (stereo unspecified)	3.2
CC1CN(C(=O)c2nccnc2N)c2ccc(F)cc2O1 (stereo unspecified)	4.28

Compound	cytotoxicity at 10 µM [%]
CN(Cc1ccsc1)C(=O)c1nc(N2CCCC2)ncc1Cl	-45.5
O=C(CCSc1ccccc1F)NCc1cccnc1	-4.48
Cc1ccc(NS(=O)(=O)c2cccc(C#N)c2)c(CN(C)C)c1	-4.97
Cc1cccnc1NC(=O)C1CCCN(c2cccc(C(F)(F)F)n2)C1 (stereo unspecified)	4.95
Cn1c(NC(=O)CNC(=O)C2CC2)nc2cc(Cl)ccc21	3.66
N#Cc1ccnc(N2CCN(CC(O)c3c(F)cccc3F)CC2)c1 (stereo unspecified)	-5.43
CCN(CC(=O)NC(C)C)S(=O)(=O)N1CCCCC1C (stereo unspecified)	-1.14
Cc1cc(C)c2c(OCC(=O)N(C)CC(=O)NC(C)C)nn(C)c2n1	1.28
O=C(Nc1ccc2ncccc2c1)C1CC(=O)N(Cc2ccccn2)C1 (stereo unspecified)	3.31
Cc1ccccc1OCCCC(=O)N(C)CCC#N	2.33
CNc1cc(N2CCCC2CNCc2ccc(C)o2)ncn1 (stereo unspecified)	-2.69
Cn1ccnc1-c1noc(NCc2ccc3c(c2)OCCO3)n1	-0.408
CNC(=O)CN(C)c1cncc(OCC(C)C)n1	0.137
CC(C)CCN1CCN(C(=O)c2c[nH]nn2)CC1	1.64
Cc1nc(NC(=O)OC(C)(C)C)sc1C(N)=O	-14.4
CC(=O)NCCNC(=O)Nc1ccc(C)cc1OCc1ccccc1	9.79
CC(C)c1nc(C2CCCN2CCN2CCCCC2)no1 (stereo unspecified)	-4.58
Cc1cccc(-c2nc(C)nn2CN2CCN(c3ncccn3)CC2)c1	-6.45
CN(C)C(=O)N1Cc2nnn(CC3CC3)c2C(COCC2CC2)C1 (stereo unspecified)	8.26
Cc1noc(C)c1CN1C[C@@H]2COC[C@@H](CC(=O)N3CCCO3)[C@@H]2C1	-68.3
CCC(Nc1cccc(OC)c1)C(=O)NCc1ccc2[nH]c(=O)[nH]c2c1 (stereo unspecified)	1.67
CN(C)[C@@H]1C[C@@H](CO)N(C(=O)Nc2cccc(F)c2F)C1	-0.103
Cc1nn(CCO)c(C)c1-c1cc(C(C)(C)C)nc(N)c1C#N	4.93

Compound	cytotoxicity at 10 µM [%]
CCOCCn1nc(C)cc1C(=O)N1CCCC[C@H](N(C)C)C1	-3.68
COCCN1CCN(Cc2ccc3nsnc3c2)[C@H]2CS(=O)(=O)C[C@H]21	-5.94
CSCC1CCCN(c2ncnc3oc(C)nc23)C1 (stereo unspecified)	4.03
O=C(c1cc(COc2ccc3c(c2)OCO3)[nH]n1)N1CCCC(O)C1 (stereo unspecified)	-8.07
CC(c1ccccc1)n1c(SCC(=O)O)nnc1-c1ccn[nH]1 (stereo unspecified)	-0.0682
Cc1nc(C)n(CC(C)C(=O)N2CCC(NS(C)(=O)=O)CC2)n1 (stereo unspecified)	-4.4
NC(=O)NCC(=O)N1CCC(c2cc(-c3ccccc3Cl)n[nH]2)CC1	-0.208
CCCOCCn1ncc(N2CCc3ccccc3C2)cc1=O	2.63
Cc1ccc2c(c1)SCC(=O)N2Cc1noc(C2CC2)n1	7.4
c1cc2c(cc1-c1noc3c1CN(C1CCSCC1)CC3)OCO2	5.51
COCc1ncc(-c2nccn2CCn2cnnc2)cn1	4.6
Cc1cn(CC(=O)Nc2cc(C(C)C)nn2C)cn1	5.44
COc1ccccc1-n1c(CC(C)C)nnc1SCC(=O)O	-6.71
CN1CCC(Cc2noc(-c3cccc(Oc4ncccn4)c3)n2)CC1	-5.21
CC(NC(=O)CN(C)S(C)(=O)=O)c1ccc(F)cc1 (stereo unspecified)	-4.36
CCOc1ccc(C(=O)N(CCOC)Cc2c(C)nn(CC)c2C)o1	-2.99
Cc1ccc(OCc2occc2C(=O)N2CCOC(C(=O)O)C2)cc1 (stereo unspecified)	-2.14
Cc1ccccc1CNc1nc(O)cc(C2CC(=O)N(C)C2)n1 (stereo unspecified)	-0.336
Cc1n[nH]c(C)c1C1COCCN1C(=O)c1cccc(F)c1F (stereo unspecified)	-8.45
Cc1cnn(CC2CCCN2CC(=O)Nc2cc(C)no2)c1 (stereo unspecified)	2.27
Cn1ccc(CN2CCC(Cc3ccccc3)CC2)cc1=O	1.78
Cc1nc2c(c(C)c1CC(=O)NCc1cccs1)c(=O)[nH]n2C	-34.2
CCc1nc(C2CCCN(C(=O)NCCOC)C2)no1 (stereo unspecified)	-0.775

Compound	cytotoxicity at 10 µM [%]
O=C(c1ccccc1N1CCOCC1)N1CCCC1Cn1cccn1 (stereo unspecified)	-7.44
Cc1cc(NC(=O)CN2CCn3c(nnc3C(C)C)C2)on1	5.05
c1cnc(-c2nc(CN3CCn4c(nnc4C4CC4)C3)cs2)nc1	-6.93
CC(NC(=O)NCCNc1cnccn1)c1cccs1 (stereo unspecified)	-3.79
c1csc(N2CCCN(Cc3nc(C4CC4)no3)CC2)n1	-9.68
Cc1[nH]nc2ncc(C(=O)N3CCN(CC(C)C)CC3)cc12	-3.88
O=C(c1cocn1)N1CCC2(CC1)CC(Oc1ccccn1)CO2 (stereo unspecified)	9.34
COC[C@@H]1CCC[C@@]12CN(Cc1ccco1)CCO2	2.03
CS(=O)(=O)CC(=O)N1C[C@H]2CCC[C@@]2(COc2ccccn2)C1	-99.2
CC(=O)N1CCCC2(CN(Cc3ccc(F)cc3)CCO2)C1 (stereo unspecified)	0.283
COc1ccc(CN2CC[C@@H]3CN(S(C)(=O)=O)CCO[C@@H]3C2)cc1	-1.55
CS(=O)(=O)N1CCCC12CCN(Cc1nccs1)C2 (stereo unspecified)	2.26
O=C([C@H]1C[C@H]2OCC[C@H]2N(CCc2ccccc2)C1)N1CCCCO1	0.307
c1ccc(OCc2n[nH]c3c2CN(Cc2cccs2)C3)nc1	8.25
CCN1CC2(CCNCC2)COc2ccccc2S1(=O)=O	-3.06
COCC1CN(S(=O)(=O)Cc2ccc(C)cc2)Cc2c1cnn2C (stereo unspecified)	3.51
Cc1ccccc1C(=O)N1CCO[C@H]2[C@H](OCCN(C)C)CC[C@@H]21	-2.95
CN(C)CCNC(=O)[C@H]1C[C@H]2CN(C(=O)NCc3ccccc3)C[C@@H]1O2	1.96
COc1ccc(C2=CN=C(C(F)(F)F)CC2N)cc1 (stereo unspecified)	16.6
